# Screening results from PubChem.
# SR-BI DiI-HDL act: SR-BI HDL lipid transfer activation; CHO ldlA[mSR-BI] cells, DiI-HDL uptake fluorescence, 3 h; 100 = double the neutral-control signal; activation, % at 12.5 µM; 320,000 tested, 0.096% active; AID 504775;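 active = mean replicate activation of at least 60% and every replicate at or above 60%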
#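 Material: SR-BI-overexpressing, LDLR-lacking CHO cells; schedule: compound exposure 3 h, 37 °C; reagent: DiI-labelled HDL at 10 µg/mL final; technique: bottom-read fluorescence, 550/595 nm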
# Neddylation inh: cullin neddylation inhibition | P61081+Q13564 | TR-FRET cullin neddylation, biochemical | inhibition, % at 25 µM | 360,000 tested, 0.58% active; in the data active = inhibition above about 36%
# SR-BI HDL uptake: inhibitors of mouse SR-BI mediated HDL lipid uptake; Q61009; 320,000 tested, 0.96% active; ldlA[mSR-BI] CHO cells, DiI-HDL uptake fluorescence, 3 h; inhibition, % at 12.5 µM;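 active = mean replicate inhibition of at least 70% and a set share of replicates each scoring 70 or more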
# UBC13 inh: human UBC13 polyubiquitination inhibition. UBC13 polyubiquitin chain formation, TR-FRET. P61088. 330,000 tested, 0.47% active. AID 485273. inhibition, % at 20 µM; in the data active = inhibition above about 45%, passing the limit was not always enough
# Target sequence (P61088 whole entry, looked up): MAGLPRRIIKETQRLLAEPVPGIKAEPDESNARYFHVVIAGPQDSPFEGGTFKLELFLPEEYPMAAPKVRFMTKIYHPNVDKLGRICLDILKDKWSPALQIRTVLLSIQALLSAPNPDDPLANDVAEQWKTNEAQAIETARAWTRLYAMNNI
# Hits are given with their value; n = inactive; x = no result shown. This is a sample that favours compounds with a hit; in the whole collection about 1.9% have one here.
SMILES,SR-BI DiI-HDL act,Neddylation inh,SR-BI HDL uptake,UBC13 inh
C/C(=N\NC(N)=S)c1ccc(Cl)s1,n,n,79.2,n
CCC1(C(=O)OC)NC(c2ccco2)C2C(=O)N(c3ccc(C)cc3)C(=O)C21 (stereo not given),157.8,n,n,n
O=C(CNC(=O)c1ccco1)N/N=C/c1ccc(O)cc1O,n,n,n,n
CCc1nc2c(OCc3ccccc3C)cccn2c1N(C)C(=O)c1ccco1,x,n,x,x
CC1CCN(c2ccccc2NC(=O)c2ccc(C#N)cc2F)CC1,n,n,76.6,n
O=C(O)CN(c1ccccn1)S(=O)(=O)c1ccc(Cl)cc1,n,n,n,n
COc1ccc(-c2csc(NC(=O)[C@H](C)N3C(=O)C4CC=CCC4C3=O)n2)cc1OC (stereo not given in full),n,n,71,n
COc1cccc(NC(=O)CCC(=O)Nc2ccc3nc(N4CCOCC4)cc(C)c3c2)c1,n,43.2,n,n
Cc1cc(C)nc(NC(=O)c2cc(-c3ccc4c(c3)OCO4)nc3ccccc23)c1,n,52.7,n,n
COc1ccc(O)c(/C=N/NC(=O)c2ccc(CSc3nc(C)cc(C)n3)cc2)c1,n,n,125.3,n
COc1ccc(-c2ccc3nnc(SCC(=O)N4CCCC4)n3n2)cc1,n,55.9,n,n
COCC(=O)Nc1nc2n(n1)C(c1ccc(OC)cc1)CC(c1ccc(OC)cc1)N2 (stereo not given),n,n,n,x
Cc1ccc(-c2ccc(C(=O)NCc3ccccc3)o2)c2ccccc12,n,x,n,n
CCOc1ccc(NC(=O)CN(C)C(=O)CC2OC(=O)c3ccccc32)cc1OCC (stereo not given),n,n,n,n
CN1OC[C@@H]2CN(Cc3ccc(Cl)cc3)[C@H](c3ccc(-n4ccnc4)cc3)C[C@@H]21,x,n,x,x
Nc1ncccc1C(=O)OCC(=O)N1CCN(S(=O)(=O)c2ccc(Cl)cc2)CC1,n,62,n,n
COc1cccc(-c2cc3nc(C)cc(N4CCN(C(=O)c5ccoc5)CC4)n3n2)c1,x,46.9,x,x
C#CCOCCOCCOCCNc1nc(N2CCN(C(=O)CCCCCCCCCCNC(=O)[C@@H](CCSC)n3cc(CCO)nn3)CC2)nc(N2CCN(C(=O)CCCCCCCCCCNC(=O)[C@H](CCSC)n3cc(CCO)nn3)CC2)n1,n,n,n,n
N#Cc1c(NC(=O)/C=C/c2ccco2)sc2c1CCCC2,n,n,80.1,x
Cc1ccc(Nc2cc(C)nc(-c3ccccc3O)n2)cc1,n,n,n,n
O=[N+]([O-])C1C(c2ccccc2)C12c1ccccc1-c1ccccc12 (stereo not given),x,n,x,x
Cc1ccccc1NC(=O)CSc1ccc(-c2ccco2)nn1,n,n,n,n
CC1(C(=O)NCc2ccc3c(c2)OCO3)CCN1C(=O)C1(c2ccc(Cl)cc2)CC1 (stereo not given),x,n,x,x
CC1CCCCC1NC(=O)c1cc(S(=O)(=O)N2CCOCC2)ccc1Cl (stereo not given),n,n,n,n
Cc1ccc(/C=N/NC(=O)C2CC(=O)N(c3ccccc3)C2)s1 (stereo not given),n,n,n,n
SMILES,SR-BI DiI-HDL act,Neddylation inh,SR-BI HDL uptake,UBC13 inh
Cc1[nH]c2ccccc2c1/C=N/Nc1nc2ccccc2[nH]1,n,53.4,n,n
COc1ccccc1CCNC(=O)C1CCN(c2nnc(C)c3c(C)n(-c4ccc(C)cc4)nc23)CC1,n,n,79.6,n
CCN(CC(=O)NCc1cccs1)C(=O)c1ccc(NS(=O)(=O)c2cccc([N+](=O)[O-])c2)cc1,n,n,n,n
N#Cc1ccsc1NC(=O)C1CCCN1S(=O)(=O)c1cccs1 (stereo not given),n,n,n,n
O=C(Cn1nc(-c2ccco2)ccc1=O)Nc1ccc(Br)cc1,n,45,n,n
O=C1c2cccc3c([N+](=O)[O-])ccc(c23)C(=O)N1c1ccc(Cl)cn1,n,50.3,n,n
O=C(Nc1cc(Sc2ccccn2)cc([N+](=O)[O-])c1)c1ccc([N+](=O)[O-])cc1,n,n,89.8,n
CCOc1ccc2oc(C(=O)N(C)CCc3ccc(OC)c(OC)c3)c(C)c2c1,n,n,n,n
COc1cc(CNCCc2ccccc2)ccc1OCC(N)=O,63.7,n,n,n
CCOC(=O)C(=O)NC12CC3CC(CC(C3)C1)C2,63.1,n,n,n
Nc1cc(=O)[nH]c(SCC(=O)Nc2cc(S(=O)(=O)N3CCCCC3)ccc2Cl)n1,n,n,n,n
COCCNc1nc(-c2ccccc2)nc2ccccc12,n,n,n,n
CC1CCc2c(sc3ncnc(NCCCOC(C)C)c23)C1 (stereo not given),n,n,75.4,n
CN(C)C(=O)C[C@@H]1CC[C@@H](NC(=O)C2CCC2)[C@@H](CO)O1,x,n,x,x
c1ccc(-c2nc3ccccn3c2-c2ccccc2)cc1,n,40,n,n
Cn1c(=O)c(-c2ccccc2N)nc2ccccc21,n,n,n,n
COc1ccc(-c2nc(C#N)c(NCc3ccc(F)cc3)o2)cc1OC,n,x,73.7,n
CCOC(=O)c1c(C)[nH]c(C(=O)OCc2csc(CC(=O)Nc3ccccc3C)n2)c1C,n,n,81.0,n
COc1ccc2c(c1)-c1nc(NC(=O)c3ccco3)sc1CC2,n,n,78,n
COc1ccccc1N=C1NC(=O)/C(=C/c2ccc(N(C)C)cc2)S1,n,n,n,n
NS(=O)(=O)c1ccc(NC(=O)c2ccc(Cl)c(S(=O)(=O)NCc3ccco3)c2)cc1,n,n,n,n
Cc1cccc(NC(=O)c2cc(-c3cc(C)ccc3O)n[nH]2)c1,n,n,n,n
O=C(Nc1ccc(Cl)c(Cl)c1)Nc1ccccc1O,n,n,77.9,n
COCc1cc(C)nc2sc(C(=O)Nc3ccccc3Br)c(N)c12,n,x,79.4,n
Cc1ccnc(NC(=O)COc2c(C)cc(C)cc2[N+](=O)[O-])c1,n,n,97.8,n
SMILES,SR-BI DiI-HDL act,Neddylation inh,SR-BI HDL uptake,UBC13 inh
CCOc1cc(C=NN=C2c3ccccc3-c3ccccc32)ccc1O,n,n,76.1,x
CC(OC(=O)c1ccc2c(c1)NC(=O)CS2)C(=O)c1ccc(F)cc1 (stereo not given),n,n,n,n
c1cc2c(cc1Nc1nc(-c3ccc4c(c3)OCO4)cs1)OCCO2,n,n,n,n
O=C(NCc1ccccc1)c1nc(-c2c(F)cccc2F)oc1-c1ccccc1,x,44,x,x
C[C@H](CO)N1C[C@H](C)[C@@H](CN(C)C(=O)Nc2ccc(C(F)(F)F)cc2)Oc2c(NC(=O)CCC(F)(F)F)cccc2C1=O,n,n,76.4,n
CCOc1ccccc1N1CCN(c2nc3ccccc3nc2C(C#N)C(=O)OC)CC1 (stereo not given),n,n,75.2,n
CSCCNC(=O)C1(C)CCN1C(=O)C/C=C/c1ccccc1 (stereo not given),x,n,x,x
CCc1cccc(C)c1NC(=O)CSc1nnc(CCCOc2ccc(Cl)cc2Cl)n1C,n,n,75.4,n
CNC(=O)NC(=O)C(C)OC(=O)c1c2c(nc3ccccc13)/C(=C/c1cccs1)CC2 (stereo not given),n,44.8,n,n
